Test results: ChEMBL document CHEMBL1122046, “Quaternary heterocyclylamino beta-lactams: a generic alternative to the classical acylamino side chain” (1982)
Values after ≈ are worked out from the molar mass of the structure shown.

Columns and labels:
Morganella morganii [1] = test: Disk zone diameter (25 ug/disk) against aerobic organism Morganella morganii strain 2834
Klebsiella = test: Inhibition zone diameter against aerobic organism Klebsiella species strain 2921
Staphylococcus aureus [2] = test: Inhibition zone diameter against aerobic organism Staphylococcus aureus strain 2314
Salmonella [3] = test: Inhibition zone diameter against aerobic organism Salmonella strain 826
Serratia marcescens [4] = test: Inhibition zone diameter against aerobic organism Serratia marcescenes strain 2855
Pseudomonas aeruginosa [5] = test: Inhibition zone diameter against aerobic organism Pseudomonas aeruginosa strain 3350
Streptococcus pyogenes [6] = test: Inhibition zone diameter against aerobic organism Streptococcus pyogenes strain 2874
Enterobacter cloacae [7] = test: Minimum inhibitory concentration against aerobic organism Enterobacter cloacae strain 2646; type: functional; details: Enterobacter cloacae; read-out: MIC
How it was run: (§1)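 Agar-dilution MIC in µg/mL against aerobic bacterial strains on tryptocase soy agar, with inoculum applied as spots. Most series used 10^5 cfu per spot, and a later series used 10^4 cfu per spot. In some tables, footnoted strains were instead tested on Mueller-Hinton or nutrient agar. β-Lactamase-producing strains are flagged.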

Proteus vulgaris = test: Minimum inhibitory concentration against aerobic organism Proteus vulgaris strain 2829; type: functional; details: Proteus vulgaris; read-out: MIC
How it was run: as §1

Shigella = test: (§2) Minimum inhibitory concentration against aerobic organism Shigella species strain 2880; type: functional; details: Shigella; read-out: MIC
How it was run: as §1

Pseudomonas aeruginosa [8] = test: Minimum inhibitory concentration against aerobic organism Pseudomonas aeruginosa strain 2835; type: functional
How it was run: as §1

Klebsiella pneumoniae [9] = test: Minimum inhibitory concentration against aerobic organism Klebsiella pneumoniae strain 4005; type: functional
How it was run: as §1

Morganella morganii [10] = test: Minimum inhibitory concentration against aerobic organism Morganella morganii strain 2833; type: functional; details: Morganella morganii; read-out: MIC
How it was run: as §1

Klebsiella aerogenes [11] = test: Minimum inhibitory concentration against aerobic organism Enterobacter aerogenes strain 2906; type: functional; details: Klebsiella aerogenes; read-out: MIC
How it was run: as §1

Proteus mirabilis = test: Minimum inhibitory concentration against aerobic organism Proteus mirabilis strain 2830; type: functional; details: Proteus mirabilis; read-out: MIC
How it was run: as §1

Serratia marcescens [12] = test: Minimum inhibitory concentration against aerobic organism Serratia marcescens strain 2852; type: functional; details: Serratia marcescens; read-out: MIC
How it was run: as §1

Salmonella [13] = test: Minimum inhibitory concentration against aerobic organism Salmonella strain 3860; type: functional
How it was run: as §1

[14] = Minimum inhibitory concentration against aerobic organism Salmonella schottmuelleri strain 2837; type: functional; details: Salmonella; read-out: MIC
How it was run: as §1

Streptococcus pyogenes [15] = test: Minimum inhibitory concentration against aerobic organism Streptococcus pyogenes strain 3124; type: functional
How it was run: as §1

Klebsiella pneumoniae [16] = test: Minimum inhibitory concentration against aerobic organism Klebsiella pneumoniae strain 2882; type: functional; details: Klebsiella pneumoniae; read-out: MIC
How it was run: as §1

Staphylococcus aureus [17] = test: Minimum inhibitory concentration against aerobic organism Staphylococcus aureus strain 2868; type: functional; details: Staphylococcus aureus; read-out: MIC
How it was run: as §1

Escherichia coli = test: MIC against aerobic organism Escherichia coli strain 2891; type: functional; details: Escherichia coli; read-out: MIC
How it was run: as §1

Staphylococcus aureus [18] = test: Minimum inhibitory concentration against aerobic organism Staphylococcus aureus strain 2865; type: functional
How it was run: as §1

Enterococcus faecalis [19] = test: Minimum inhibitory concentration against aerobic organism Streptococcus faecalis strain 2864; type: functional
How it was run: as §1

Klebsiella aerogenes [20] = test: Minimum inhibitory concentration against aerobic organism Enterobacter aerogenes strain 2828; type: functional
How it was run: as §1

Morganella morganii [21] = test: Minimum inhibitory concentration against aerobic organism Morganella morganii strain 2833
Enterococcus faecalis [22] = test: Minimum inhibitory concentration against aerobic organisms Streptococcus faecalis strain 2864; type: functional
How it was run: as §1

Shigella sp. = test: as §2; type: functional
How it was run: as §1

Enterobacter cloacae [23] = test: Minimum inhibitory concentration against aerobic organism Enterobacter cloacae 2646; type: functional
How it was run: as §1

Staphylococcus aureus [24] = test: Inhibition zone diameter against aerobic organism Staphylococcus aureus strain 2314; remark: listed apart in the source
[25] = Minimum inhibitory concentration against aerobic organism Salmonella schottmuelleri 2837; type: functional
How it was run: as §1

[26] = Streptococcus pyogenes, read-out: MIC

Compound	MIC (Enterobacter cloacae [7]) [µg/mL]	MIC (Proteus vulgaris) [µg/mL]	MIC (Pseudomonas aeruginosa [8]) [µg/mL]	MIC (Klebsiella pneumoniae [9]) [µg/mL]	MIC (Morganella morganii [10]) [µg/mL]	MIC (Proteus mirabilis) [µg/mL]	MIC (Salmonella [13]) [µg/mL]	MIC [14] [µg/mL]	MIC (Streptococcus pyogenes [15]; [26]) [µg/mL]	MIC (Staphylococcus aureus [17]) [µg/mL]	MIC (Escherichia coli) [µg/mL]	MIC (Staphylococcus aureus [18]) [µg/mL]	MIC (Enterococcus faecalis [19]) [µg/mL]	MIC (Klebsiella aerogenes [20]) [µg/mL]	MIC (Klebsiella pneumoniae [16]) [µg/mL]	further results
C[C@@H](O)[C@H]1C(=O)N2C(C(=O)O)=C(SCCNC=N)C[C@H]12 [IMIPENEM ANHYDROUS]	–	–	–	–	–	–	–	–	–	–	–	–	–	–	–	zone diameter (Morganella morganii [1]): 27 mm; zone diameter (Klebsiella): 26.5 mm; zone diameter (Staphylococcus aureus [2]): 42 mm; zone diameter (Salmonella [3]): 29.5 mm; zone diameter (Serratia marcescens [4]): 24.5 mm; zone diameter (Pseudomonas aeruginosa [5]): 31 mm; zone diameter (Streptococcus pyogenes [6]): 43 mm
CC1(C)S[C@@H]2[C@H](NC(=O)[C@H](N)c3ccccc3)C(=O)N2[C@H]1C(=O)O [AMPICILLIN]	–	–	–	–	–	–	–	1.56 (≈ 4.46 µM)	–	25 (≈ 71.5 µM)	> 100	–	–	–	50 (≈ 143 µM)	MIC (Enterococcus faecalis [22]): 6.25 µg/mL (≈ 17.9 µM); MIC (Shigella sp.): 6.25 µg/mL (≈ 17.9 µM); MIC (Enterobacter cloacae [23]): > 100 µg/mL; MIC (Streptococcus pyogenes [15]): < 0.09 µg/mL
CC(O)[C@H]1C(=O)N2C(C(=O)[O-])=C(SCCNc3cccc[n+]3C)C[C@H]12 (stereo partly specified)	–	–	–	–	–	–	–	–	–	–	–	–	–	–	–	zone diameter (Morganella morganii [1]): 27 mm; zone diameter (Klebsiella): 26 mm; zone diameter (Salmonella [3]): 27.5 mm; zone diameter (Serratia marcescens [4]): 26 mm; zone diameter (Pseudomonas aeruginosa [5]): 17.5 mm; zone diameter (Streptococcus pyogenes [6]): 37 mm; zone diameter (Staphylococcus aureus [24]): 42.5 mm
CC1(C)S[C@@H]2[C@H](NC(=O)Cc3ccccc3)C(=O)N2[C@H]1C(=O)O [PENICILLIN G]	–	–	–	–	–	–	–	–	< 0.39	12.5 (≈ 37.4 µM)	> 100	–	–	–	25 (≈ 74.8 µM)	MIC [25]: 3.12 µg/mL (≈ 9.33 µM); MIC (Enterococcus faecalis [22]): 1.56 µg/mL (≈ 4.67 µM); MIC (Shigella sp.): 6.25 µg/mL (≈ 18.7 µM); MIC (Enterobacter cloacae [23]): > 100 µg/mL

The next lines start with results.

MIC (Enterobacter cloacae [7]) [µg/mL]	MIC (Proteus vulgaris) [µg/mL]	MIC (Pseudomonas aeruginosa [8]) [µg/mL]	MIC (Klebsiella pneumoniae [9]) [µg/mL]	MIC (Morganella morganii [10]) [µg/mL]	MIC (Proteus mirabilis) [µg/mL]	MIC (Salmonella [13]) [µg/mL]	MIC [14] [µg/mL]	MIC (Streptococcus pyogenes [15]; [26]) [µg/mL]	MIC (Staphylococcus aureus [17]) [µg/mL]	MIC (Escherichia coli) [µg/mL]	MIC (Staphylococcus aureus [18]) [µg/mL]	MIC (Enterococcus faecalis [19]) [µg/mL]	MIC (Klebsiella aerogenes [20]) [µg/mL]	Compound	MIC (Klebsiella pneumoniae [16]) [µg/mL]	further results
1 (≈ 2.02 µM)	1 (≈ 2.02 µM)	> 128	8 (≈ 16.1 µM)	16 (≈ 32.3 µM)	32 (≈ 64.6 µM)	1 (≈ 2.02 µM)	< 0.004	0.015 (≈ 0.0303 µM)	4 (≈ 8.07 µM)	0.06 (≈ 0.121 µM)	0.25 (≈ 0.504 µM)	128 (≈ 258 µM)	2 (≈ 4.04 µM)	Cn1nnnc1SCC1=C(C(=O)[O-])N2C(=O)[C@@H](Nc3cc[n+](Cc4ccccc4)cc3)[C@H]2SC1	0.25 (≈ 0.504 µM)	MIC (Shigella): < 0.004 µg/mL; MIC (Klebsiella aerogenes [11]): 8 µg/mL (≈ 16.1 µM); MIC (Serratia marcescens [12]): 64 µg/mL (≈ 129 µM)
16 (≈ 32.5 µM)	< 0.5	> 128	–	–	128 (≈ 260 µM)	–	2 (≈ 4.07 µM)	< 0.5	16 (≈ 32.5 µM)	2 (≈ 4.07 µM)	–	> 128	–	CCOC(=O)C[n+]1ccc(N[C@@H]2C(=O)N3C(C(=O)[O-])=C(CSc4nnnn4C)CS[C@H]23)cc1	4 (≈ 8.14 µM)	MIC (Morganella morganii [21]): > 128 µg/mL; MIC (Shigella): < 0.5 µg/mL; MIC (Klebsiella aerogenes [11]): 32 µg/mL (≈ 65.1 µM); MIC (Serratia marcescens [12]): > 128 µg/mL
0.125 (≈ 0.273 µM)	0.25 (≈ 0.545 µM)	64 (≈ 140 µM)	32 (≈ 69.8 µM)	> 128	> 128	2 (≈ 4.36 µM)	–	–	0.5 (≈ 1.09 µM)	< 0.06	0.125 (≈ 0.273 µM)	128 (≈ 279 µM)	2 (≈ 4.36 µM)	O=C([O-])C1=C(C[n+]2ccccc2)CS[C@@H]2[C@H]([N-]c3cc[n+](Cc4ccccc4)cc3)C(=O)N12	–	–
4 (≈ 7.97 µM)	8 (≈ 15.9 µM)	> 128	> 128	> 128	> 128	4 (≈ 7.97 µM)	–	–	4 (≈ 7.97 µM)	1 (≈ 1.99 µM)	1 (≈ 1.99 µM)	> 128	> 128	CCOC(=S)SCC1=C(C(=O)[O-])N2C(=O)[C@@H](Nc3cc[n+](Cc4ccccc4)cc3)[C@H]2SC1	–	–
